From ChEMBL document CHEMBL1129251 (J Med Chem, 1996)

Assays:
[1] = target: T1, Adrenergic receptor alpha-1 (Rattus norvegicus, UniProt P15823+P23944+P43140); test: Alpha-1 adrenergic receptor binding affinity in rat brain membranes; type: cell membranes
T1 sequence (P15823 whole entry): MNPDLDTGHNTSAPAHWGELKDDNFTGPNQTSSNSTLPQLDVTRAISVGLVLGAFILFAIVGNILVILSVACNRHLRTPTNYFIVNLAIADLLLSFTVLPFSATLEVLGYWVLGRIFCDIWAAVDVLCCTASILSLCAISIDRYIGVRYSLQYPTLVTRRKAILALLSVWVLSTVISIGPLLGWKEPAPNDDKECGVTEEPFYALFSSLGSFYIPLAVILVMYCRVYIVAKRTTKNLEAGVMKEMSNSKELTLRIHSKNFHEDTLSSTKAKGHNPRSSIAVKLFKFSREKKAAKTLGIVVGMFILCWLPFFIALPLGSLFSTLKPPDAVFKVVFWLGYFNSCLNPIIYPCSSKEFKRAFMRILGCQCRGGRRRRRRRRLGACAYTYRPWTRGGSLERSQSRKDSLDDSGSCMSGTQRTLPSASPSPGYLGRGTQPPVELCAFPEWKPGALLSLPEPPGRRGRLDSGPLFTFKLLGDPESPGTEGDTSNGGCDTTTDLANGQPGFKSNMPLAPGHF
T1 sequence (P23944 whole entry): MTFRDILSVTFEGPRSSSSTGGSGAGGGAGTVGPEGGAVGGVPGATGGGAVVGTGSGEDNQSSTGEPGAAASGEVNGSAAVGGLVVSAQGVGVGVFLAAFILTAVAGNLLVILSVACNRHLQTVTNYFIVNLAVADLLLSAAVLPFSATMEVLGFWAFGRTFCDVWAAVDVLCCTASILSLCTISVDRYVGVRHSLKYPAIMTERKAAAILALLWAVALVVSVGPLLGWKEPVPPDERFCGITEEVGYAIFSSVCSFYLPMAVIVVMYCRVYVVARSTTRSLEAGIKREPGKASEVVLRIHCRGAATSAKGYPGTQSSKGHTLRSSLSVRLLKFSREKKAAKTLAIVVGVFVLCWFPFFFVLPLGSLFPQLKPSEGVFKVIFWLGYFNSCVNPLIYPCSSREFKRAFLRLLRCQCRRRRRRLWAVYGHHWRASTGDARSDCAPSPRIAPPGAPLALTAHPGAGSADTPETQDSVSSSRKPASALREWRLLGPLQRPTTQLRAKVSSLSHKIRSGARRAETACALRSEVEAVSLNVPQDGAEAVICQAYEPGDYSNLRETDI
T1 sequence (P43140 whole entry): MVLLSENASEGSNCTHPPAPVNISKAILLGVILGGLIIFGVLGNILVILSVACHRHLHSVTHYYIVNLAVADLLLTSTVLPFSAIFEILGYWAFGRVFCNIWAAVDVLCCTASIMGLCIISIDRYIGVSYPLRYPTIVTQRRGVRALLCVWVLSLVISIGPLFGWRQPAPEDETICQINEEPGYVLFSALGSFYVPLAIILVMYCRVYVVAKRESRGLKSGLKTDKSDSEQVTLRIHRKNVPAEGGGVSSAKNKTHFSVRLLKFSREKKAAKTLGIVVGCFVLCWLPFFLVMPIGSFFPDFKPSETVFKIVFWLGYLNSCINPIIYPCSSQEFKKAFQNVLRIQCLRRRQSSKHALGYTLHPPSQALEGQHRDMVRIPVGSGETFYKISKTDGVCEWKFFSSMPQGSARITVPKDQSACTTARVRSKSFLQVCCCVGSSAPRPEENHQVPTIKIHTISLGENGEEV
In short: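 Rat frontal cortex membranes, washed in 50 mM Tris-HCl/10 mM MgCl2 pH 7.4, at about 300 µg/mL protein. Labelled with 0.1 nM [3H]prazosin in the same buffer. Nonspecific binding set by 10 µM phentolamine. 30 °C for 30 min, then filtration and scintillation counting, in triplicate.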

[2] = target: T2, Adrenergic receptor alpha-2 (Homo sapiens, UniProt P08913+P18825+P18089); test: Antagonistic activity against Alpha-2 adrenergic receptor in human blood platelets; type: functional, tissue-based
T2 sequence (P08913 whole entry): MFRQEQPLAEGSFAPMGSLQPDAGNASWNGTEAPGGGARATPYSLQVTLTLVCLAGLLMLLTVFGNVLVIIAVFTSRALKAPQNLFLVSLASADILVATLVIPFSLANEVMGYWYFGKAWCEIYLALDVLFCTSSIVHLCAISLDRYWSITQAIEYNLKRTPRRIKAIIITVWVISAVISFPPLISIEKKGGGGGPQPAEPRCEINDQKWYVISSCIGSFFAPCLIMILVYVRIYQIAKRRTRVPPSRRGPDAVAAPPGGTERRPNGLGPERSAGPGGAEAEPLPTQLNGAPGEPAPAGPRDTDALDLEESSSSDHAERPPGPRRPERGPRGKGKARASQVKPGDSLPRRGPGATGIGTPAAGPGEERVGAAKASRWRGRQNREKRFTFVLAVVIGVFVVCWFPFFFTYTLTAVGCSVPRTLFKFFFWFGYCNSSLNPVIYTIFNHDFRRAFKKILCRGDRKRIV
T2 sequence (P18825 whole entry): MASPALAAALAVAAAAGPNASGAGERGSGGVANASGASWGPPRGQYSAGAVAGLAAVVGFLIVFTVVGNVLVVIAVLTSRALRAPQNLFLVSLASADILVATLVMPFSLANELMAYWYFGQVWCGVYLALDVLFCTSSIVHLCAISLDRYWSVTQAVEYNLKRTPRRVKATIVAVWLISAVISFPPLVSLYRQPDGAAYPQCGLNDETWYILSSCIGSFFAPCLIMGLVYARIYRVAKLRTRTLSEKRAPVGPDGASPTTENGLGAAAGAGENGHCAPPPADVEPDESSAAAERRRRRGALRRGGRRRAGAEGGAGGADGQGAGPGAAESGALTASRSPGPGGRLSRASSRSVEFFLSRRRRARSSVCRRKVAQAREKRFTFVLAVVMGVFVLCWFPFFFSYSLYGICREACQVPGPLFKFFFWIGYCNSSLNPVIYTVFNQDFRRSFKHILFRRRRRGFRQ
T2 sequence (P18089 whole entry): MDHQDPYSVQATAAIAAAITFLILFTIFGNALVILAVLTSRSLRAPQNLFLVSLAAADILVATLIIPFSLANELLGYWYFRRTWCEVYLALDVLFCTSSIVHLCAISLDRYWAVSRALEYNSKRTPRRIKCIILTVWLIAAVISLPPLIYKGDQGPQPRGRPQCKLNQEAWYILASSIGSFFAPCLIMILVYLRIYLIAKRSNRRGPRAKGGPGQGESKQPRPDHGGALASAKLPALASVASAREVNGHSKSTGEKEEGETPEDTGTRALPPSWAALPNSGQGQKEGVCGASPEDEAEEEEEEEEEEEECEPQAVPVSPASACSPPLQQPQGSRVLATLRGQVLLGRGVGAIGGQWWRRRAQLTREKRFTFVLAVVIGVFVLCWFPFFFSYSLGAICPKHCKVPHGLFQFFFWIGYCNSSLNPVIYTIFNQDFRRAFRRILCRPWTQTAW
In short: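 Human platelet-rich plasma pretreated with 1 mM aspirin. Inhibitor at various concentrations added 1 min before epinephrine (30-100 µM). Primary-wave aggregation measured; IC50 is the molar 50% inhibitory concentration.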

[3] = target: T3, Adrenergic receptor alpha-2 (Rattus norvegicus, UniProt P22086+P19328+P22909); test: Alpha-2 adrenergic receptor binding affinity was tested against membrane preparations of rat brain using 0.2 nM [3H]rauwolscine as radioligand
T3 sequence (P22086 whole entry): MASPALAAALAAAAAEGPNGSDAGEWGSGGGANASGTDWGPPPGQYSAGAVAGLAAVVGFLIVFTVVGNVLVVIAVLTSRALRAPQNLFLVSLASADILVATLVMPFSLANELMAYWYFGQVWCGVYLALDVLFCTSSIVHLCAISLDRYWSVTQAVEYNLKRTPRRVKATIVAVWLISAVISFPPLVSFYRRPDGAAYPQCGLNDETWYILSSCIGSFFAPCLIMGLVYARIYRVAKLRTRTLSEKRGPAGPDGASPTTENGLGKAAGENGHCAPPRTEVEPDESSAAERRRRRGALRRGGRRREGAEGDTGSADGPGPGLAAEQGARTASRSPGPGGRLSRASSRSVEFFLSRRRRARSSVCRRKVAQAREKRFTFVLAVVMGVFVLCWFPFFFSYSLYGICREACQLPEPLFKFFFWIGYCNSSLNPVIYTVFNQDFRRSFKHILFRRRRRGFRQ
T3 sequence (P19328 whole entry): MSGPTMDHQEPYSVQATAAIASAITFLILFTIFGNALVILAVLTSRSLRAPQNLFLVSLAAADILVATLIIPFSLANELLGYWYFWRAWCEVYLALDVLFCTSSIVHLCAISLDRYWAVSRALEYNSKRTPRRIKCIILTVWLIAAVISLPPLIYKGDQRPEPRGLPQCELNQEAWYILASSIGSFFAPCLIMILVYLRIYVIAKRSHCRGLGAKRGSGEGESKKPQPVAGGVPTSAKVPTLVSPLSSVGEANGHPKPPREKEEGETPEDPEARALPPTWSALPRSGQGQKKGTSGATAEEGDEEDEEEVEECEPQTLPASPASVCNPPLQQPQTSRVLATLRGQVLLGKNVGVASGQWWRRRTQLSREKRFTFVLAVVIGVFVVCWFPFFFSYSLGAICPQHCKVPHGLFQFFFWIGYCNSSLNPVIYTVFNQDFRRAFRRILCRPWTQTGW
T3 sequence (P22909 whole entry): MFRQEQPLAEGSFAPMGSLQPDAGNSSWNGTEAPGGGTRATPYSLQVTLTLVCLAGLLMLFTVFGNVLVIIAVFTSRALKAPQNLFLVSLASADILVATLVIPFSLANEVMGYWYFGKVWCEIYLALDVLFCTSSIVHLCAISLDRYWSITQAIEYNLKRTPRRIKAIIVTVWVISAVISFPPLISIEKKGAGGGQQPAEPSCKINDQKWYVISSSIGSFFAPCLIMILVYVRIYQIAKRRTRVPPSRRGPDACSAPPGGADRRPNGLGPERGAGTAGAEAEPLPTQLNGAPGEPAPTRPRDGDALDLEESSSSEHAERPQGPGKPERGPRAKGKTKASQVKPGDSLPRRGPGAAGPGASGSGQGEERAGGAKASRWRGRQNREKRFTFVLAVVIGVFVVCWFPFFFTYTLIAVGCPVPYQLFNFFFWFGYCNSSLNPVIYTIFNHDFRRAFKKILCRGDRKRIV
In short: (§1)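 Rat frontal cortex membranes at about 500 µg/mL protein, labelled with [3H]rauwolscine in Tris buffer pH 7.4 containing 10 mM EDTA. Nonspecific binding set by 10 µM phentolamine. 30 °C for 30 min, then filtration and scintillation counting, in triplicate.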

[4] = Selectivity ratio of Ki of alpha-1 adrenergic receptor to alpha-2 receptor
[5] = target: T1, Adrenergic receptor alpha-1; test: 50% Molar effective concentration for agonistic activity against Alpha-1 adrenergic receptor in rat aorta; type: functional, tissue-based
In short: (§2)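 Aorta from rats of 150-300 g, either sex. Tissue checked with 30 nM phenylephrine, then a cumulative phenylephrine curve. After 90 min the test agent was added cumulatively. Contraction expressed as % of the maximum to 1 µM phenylephrine (= 100%). EC50 is the molar 50% effective concentration; Emax is the maximal response relative to phenylephrine.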

[6] = target: T4, Adrenergic receptor alpha-1 (Rattus norvegicus) (UniProt P15823+P23944+P43140); test: Agonistic activity against Alpha-1 adrenergic receptor in rat aorta expressed as percent maximal analog response relative to phenylephrine as 100%; type: functional, tissue-based; in short: as §2
[7] = Antagonistic activity against alpha2 adrenoceptor in human blood platelets expressed as IC50(medetomidine)/IC50(analog); type: functional
In short: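 Human platelet-rich plasma; inhibitor at various concentrations added 1 min before triggering aggregation with epinephrine (30-100 µM); aspirin 1 mM routinely added to study the primary-wave aggregation response.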

[8] = alpha 2 antagonistic adrenoceptor activity in human blood platelets Potency ratio: IC50(medetomidine)/IC50(analog); type: functional
In short: (§3)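 Inhibition of epinephrine (30-100 µM)-induced primary-wave aggregation in aspirin (1 mM)-treated human platelet-rich plasma, with inhibitor added 1 min before agonist.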

[9] = target: T2, Adrenergic receptor alpha-2; test: Alpha-2 adrenergic receptor antagonistic activity in human blood platelets.; type: functional, tissue-based
In short: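 Human platelet-rich plasma pretreated with 1 mM aspirin. Inhibitor at various concentrations added 1 min before epinephrine (30-100 µM).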

[10] = target: T3, Adrenergic receptor alpha-2; test: Alpha-2 adrenergic receptor binding affinity was tested against membrane preparations of rat brain.; in short: as §1
[11] = Alpha 2 antagonistic adrenoceptor activity in human blood platelets Potency ratio: IC50(medetomidine)/IC50(analog); type: functional; in short: as §3
[12] = target: T4, Adrenergic receptor alpha-1 (Rattus norvegicus); test: Antagonistic activity against Alpha-1 adrenergic receptor in rat aorta; type: functional, tissue-based
In short: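 Rat aorta rings (rats 150-300 g, either sex) contracted by cumulative phenylephrine, with and without the antagonist. KB = [B]/(DR − 1), where DR is the dose ratio in the presence and absence of the antagonist.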

Row | Structure (SMILES) | Ki [1] [nM] | Ki [3] [nM] | Ratio [4] | IC50 [9] [nM] | Ki [10] [nM] | also measured
1 | CC(c1c[nH]cn1)c1cccc2ccccc12 (stereo unspecified) | 224 | 13 | 17.2 |  |  | IC50 [2]: 4300 nM; EC50 [5]: 153 nM; Emax [6]: 39%; Potency ratio [7]: 0.69
2 | c1cc2c3c(cccc3c1)C(c1c[nH]cn1)CC2 (stereo unspecified) | 55 | 33 | 1.67 | 14300 |  | Potency ratio [8]: 0.2; Emax [6]: 38%
3 | C[C@H](N)[C@H](O)c1ccc(O)c(O)c1 [LEVONORDEFRIN] | 9221 |  |  |  | 205 | 
4 | c1ccc2c3c(ccc2c1)CCCC3c1c[nH]cn1 (stereo unspecified) | 655 |  |  | 97700 | 1449 | Potency ratio [11]: 0.03; Kb [12]: 136 nM
5 | C=C(c1c[nH]cn1)c1cccc2ccccc12 | 1734 | 122 | 14.2 |  |  | 
6 | C/C=C(/c1c[nH]cn1)c1cccc2ccccc12 | 387 | 1474 | 0.26 |  |  | 
7 | Cc1cccc(C(C)c2c[nH]cn2)c1C (stereo unspecified) [MEDETOMIDINE] |  |  |  |  | 25 | 
8 | C/C=C(\c1c[nH]cn1)c1cccc2ccccc12 | 57 | 1890 | 0.03 | 215400 |  | Potency ratio [8]: 0.01; Kb [12]: 3390 nM
9 | CCC(c1c[nH]cn1)c1cccc2ccccc12 (stereo unspecified) | 574 | 165 | 3.48 |  |  | 
